Calls of active or inactive are those of the source.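 The calls were made as follows, unless noted: active = viability at or under a set limit in both replicates, limit being median viability minus 3 SD (cut at about 48% in these data, passing the limit was not always enough); inconclusive = at or under the limit in just one replicate; inactive = at or above the limit in both replicates.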
What was measured:
[1] = reducers of endogenous Her2 protein level, primary screen, SKBR3 breast tumor cells, AlphaScreen, ATP viability (AID 461;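 active = Her2 level under about 52% in both replicate screens, with viability over 70% of control, limit read from the data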;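 as to Her2 level: lower value means less Her2 protein in the cells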;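 as to viability: percent of carrier control wells set as 100% viability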); settings: 18-24 h, measured here: SKBR3 viability, ATP luminescence, at 10 µM
[2] = target: Receptor tyrosine-protein kinase erbB-2 (Homo sapiens) (UniProt P04626); assay: as above; settings: 18-24 h, at 10 µM, stronger effect = lower value
[3] = SK-BR-3 cell growth inhibitors, pilot screen, 24 h, human (AID 572;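 active = viability at or below 10% of carrier control in both of two separate runs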;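 also: compound exposure lasted between 18 and 24 h rather than exactly 24 h; 100% = carrier-treated control wells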); settings: SK-BR-3 viability, CellTiter-Glo luminescence, at 10 µM, stronger effect = lower value
[4] = HUVEC growth inhibition – cell-based, human, primary screen (AID 575;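 active = viability at or below 30% in both replicate assays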;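 also: 100% = median of untreated cell wells with 0.1% DMSO on each plate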); settings: HUVEC proliferation, CellTiter-Glo luminescence, 72 h; at 10 µM; stronger effect = lower value
How it was run: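 Assay system: primary human umbilical vein endothelial cells / Buffer or medium: endothelial basal medium with 2% FBS plus growth supplements / Compound dosing: one dose, 10 µM final, 0.1% DMSO / Timing: 72 h treatment at 37 °C / Signal: CTG luminescence / Benchmarks: 32 DMSO-only cell-control wells (high), 32 MePR drug-control wells (low) per plate / Plate: collagen-coated 384-well format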

[5] = growth inhibitors of H69AR lung tumor, primary screen, human, duplicate replicates (AID 580); settings: H69AR lung tumor cells viability, ATP luminescence, 72 h; at 10 µM; stronger effect = lower value;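 also: 100% = mean luminescence of untreated wells and 0% = no signal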
[6] = reversal of MRP1-mediated doxorubicin resistance, pilot screen, H69AR cells, doxorubicin co-treatment (AID 601;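 active = viability loss from added drug above about 55%, and viability with drug at most 40%, in both replicates, limit read from the data, passing the limit was not always enough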); settings: CellTiter-Glo, 72 h, at 10 µM; for differential viability (reversal): stronger effect = higher value
[7] = 384-well plate pilot, post-Golgi transport modulator project, inhibition of yeast transport mutant growth (AID 636; in the data active = inhibition above about 31%); settings: absorbance 615 nm, about 18 h, stronger effect = higher value
[8] = growth suppression of yeast trafficking mutant, preliminary HTS, modulators of trafficking downstream of Golgi apparatus project, 1536-format plate, OD 615 nm (AID 637; in the data active = inhibition above about 30%); settings: yeast transport mutant growth, absorbance 615 nm, 18 h; stronger effect = higher value
[9] = H69AR cells + 2 uM doxorubicin, measured here: viability with 2 uM doxorubicin, stronger effect = lower value
[10] = H69AR cells, compound alone cytotoxicity

Chain of Receptor tyrosine-protein kinase erbB-2 (Homo sapiens) (P04626 whole entry, looked up): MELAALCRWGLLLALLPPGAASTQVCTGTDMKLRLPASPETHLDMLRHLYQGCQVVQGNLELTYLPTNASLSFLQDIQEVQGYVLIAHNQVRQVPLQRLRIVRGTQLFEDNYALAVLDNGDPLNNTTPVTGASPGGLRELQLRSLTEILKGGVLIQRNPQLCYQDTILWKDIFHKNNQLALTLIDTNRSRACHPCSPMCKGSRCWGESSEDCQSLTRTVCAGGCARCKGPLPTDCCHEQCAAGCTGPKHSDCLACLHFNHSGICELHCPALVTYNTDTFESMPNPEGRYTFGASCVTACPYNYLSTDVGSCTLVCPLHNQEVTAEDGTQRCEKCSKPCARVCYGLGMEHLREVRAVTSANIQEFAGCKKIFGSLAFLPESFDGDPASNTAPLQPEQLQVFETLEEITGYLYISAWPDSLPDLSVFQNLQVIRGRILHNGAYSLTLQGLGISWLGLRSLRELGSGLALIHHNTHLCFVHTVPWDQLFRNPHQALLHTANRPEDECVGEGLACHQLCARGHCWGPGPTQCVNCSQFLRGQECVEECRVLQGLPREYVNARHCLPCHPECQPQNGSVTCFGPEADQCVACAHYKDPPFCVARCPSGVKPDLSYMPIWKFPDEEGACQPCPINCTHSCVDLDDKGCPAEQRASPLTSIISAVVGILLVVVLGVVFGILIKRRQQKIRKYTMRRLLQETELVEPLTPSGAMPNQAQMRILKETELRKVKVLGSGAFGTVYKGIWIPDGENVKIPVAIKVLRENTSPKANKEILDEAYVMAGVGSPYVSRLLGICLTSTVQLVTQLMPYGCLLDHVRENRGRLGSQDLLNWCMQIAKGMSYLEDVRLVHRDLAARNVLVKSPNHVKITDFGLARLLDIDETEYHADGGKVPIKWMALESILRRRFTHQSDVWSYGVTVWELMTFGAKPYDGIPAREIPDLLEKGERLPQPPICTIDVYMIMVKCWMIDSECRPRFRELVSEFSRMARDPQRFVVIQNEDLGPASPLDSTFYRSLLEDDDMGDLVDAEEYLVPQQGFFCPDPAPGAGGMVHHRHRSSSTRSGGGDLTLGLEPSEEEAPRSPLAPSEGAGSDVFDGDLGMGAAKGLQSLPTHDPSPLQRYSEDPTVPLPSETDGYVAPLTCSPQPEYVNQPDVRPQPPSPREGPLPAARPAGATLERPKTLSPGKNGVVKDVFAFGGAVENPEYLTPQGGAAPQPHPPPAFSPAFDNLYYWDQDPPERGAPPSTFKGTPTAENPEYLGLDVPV

Row | SMILES | viability [1] | Her2 level [2] | viability [3] | viability [4] | viability [5] | differential viability (reversal) ([6]; H69AR cells + 2 uM doxorubicin) | viability [6, 9] | viability [6, 10] | inhibition [7] | inhibition [8]
1 | CCOC(=O)c1ccc(NC(=O)CSc2n[nH]c(-c3ccncc3)n2)cc1 | 87.5% | 102% (inactive) | 87.5% (inactive) | 80% (inactive) | 87.7% (inactive) | -1.68% (inactive) | 89.4% | 87.7% | -3.11% (inactive) | 1.27% (inactive)
2 | O=S(=O)(Nc1ccccn1)c1ccc(Oc2ccccc2)cc1 | 88% | 87.5% (inactive) | 88% (inactive) | 87.8% (inactive) | 98.8% (inactive) | 10.5% (inactive) | 88.3% | 98.8% | -2.57% (inactive) | -1.11% (inactive)
3 | Cc1ccc(-c2nc3ncccc3o2)cc1NC(=O)c1ccco1 | 97.5% | 76.5% (inactive) | 97.5% (inactive) | 100% (inactive) | 99.2% (inactive) | 7.96% (inactive) | 91.3% | 99.2% | -6.76% (inactive) | -2.62% (inactive)
4 | O=C(CSc1nnnn1-c1ccc(Cl)cc1)NC(=O)Nc1ccc2c(c1)OCCO2 | 104% | 101% (inactive) | 104% (inactive) | 66.9% (inactive) | 75.5% (inactive) | 0.67% (inactive) | 74.8% | 75.5% | -6% (inactive) | 3.02% (inactive)
5 | CC1CCN(C(=O)CSc2nnc(-c3ccc(S(=O)(=O)N4CCOCC4)cc3)n2C)CC1 | 108% | 109% (inactive) | 108% (inactive) | 93.7% (inactive) | 88.3% (inactive) | -4.8% (inactive) | 93.1% | 88.3% | -4.4% (inactive) | -2.62% (inactive)
6 | O=C(Cn1cccc1C(=O)c1ccccc1)NCCN1CCOCC1 | 98% | 89.5% (inactive) | 98% (inactive) | 111% (inactive) | 90% (inactive) | 2.57% (inactive) | 87.4% | 90% | -0.79% (inactive) | 0.97% (inactive)
7 | O=C(CNC1CCCCCC1)Nc1ccc(S(=O)(=O)NC2CC2)cc1 | 100% | 87% (inactive) | 100% (inactive) | 64.8% (inactive) | 93.7% (inactive) | 5.79% (inactive) | 87.9% | 93.7% | -4.53% (inactive) | -0.48% (inactive)
8 | c1ccc(OCCCn2nnc(-c3cccnc3)n2)cc1 | 110% | 87.5% (inactive) | 110% (inactive) | 103% (inactive) | 108% (inactive) | 10.3% (inactive) | 97.3% | 108% | -3.68% (inactive) | -5.83% (inactive)
9 | Cc1cc(N2C(=O)C3C4C=CC(C4)C3C2=O)ccc1Br (stereo not given) | 107% | 99.5% (inactive) | 107% (inactive) | 87.8% (inactive) | 101% (inactive) | 11.6% (inactive) | 89.3% | 101% | -6.58% (inactive) | -5.4% (inactive)
10 | COC(=O)c1sc(S(=O)(=O)NCc2cccs2)c(C(=O)OC)c1C | 84% | 93% (inactive) | 84% (inactive) | 85.8% (inactive) | 92.3% (inactive) | 7.38% (inactive) | 84.9% | 92.3% | -8.24% (inactive) | 4.26% (inactive)
11 | CCc1cc(=O)oc2cc(OC(C)=O)cc(OC(C)=O)c12 | 116% | 74% (inactive) | 116% (inactive) | 76.8% (inactive) | 95.1% (inactive) | -9.96% (inactive) | 105% | 95.1% | -7.37% (inactive) | -5.5% (inactive)
12 | CC1CN=C(N(C(=O)Nc2ccccc2)c2ccc(S(=O)(=O)N3CCOCC3)cc2)S1 (stereo not given) | 95.5% | 108% (inactive) | 95.5% (inactive) | 91.5% (inactive) | 95.3% (inactive) | 16.8% (inactive) | 78.5% | 95.3% | -0.51% (inactive) | -8.67% (inactive)
13 | Cc1cccc(OCCCC(=O)O)c1 | 101% | 102% (inactive) | 101% (inactive) | 93.5% (inactive) | 89.4% (inactive) | -4.09% (inactive) | 93.5% | 89.4% | -4.73% (inactive) | -6.83% (inactive)
14 | COc1ccc(OC)c(NC(=O)CCN2CCN(c3ccccc3F)CC2)c1 | 94.5% | 106% (inactive) | 94.5% (inactive) | 90.8% (inactive) | 97.8% (inactive) | 13.1% (inactive) | 84.7% | 97.8% | -4.93% (inactive) | -8.39% (inactive)
15 | CCOc1ccccc1C(=O)NC(C)c1ccc2c(c1)OCO2 (stereo not given) | 104% | 99% (inactive) | 104% (inactive) | 67.6% (inactive) | 23.5% (active) | -56.4% (inactive) | 80% | 23.5% | -6.89% (inactive) | -4.26% (inactive)
16 | CC(=O)Nc1ccc(S(=O)(=O)N2CCC(NC(C)=O)(c3cccc(F)c3)CC2)cc1 | 89% | 79% (inactive) | 89% (inactive) | 100% (inactive) | 104% (inactive) | 13% (inactive) | 90.5% | 104% | -6.89% (inactive) | 0.82% (inactive)

Row | SMILES | viability [1] | Her2 level [2] | viability [3] | viability [4] | viability [5] | differential viability (reversal) ([6]; H69AR cells + 2 uM doxorubicin) | viability [6, 9] | viability [6, 10] | inhibition [7] | inhibition [8]
17 | O=C(CN1C(=O)c2cccc3cccc1c23)N1CCN(c2ccccc2)CC1 | 100% | 103% (inactive) | 100% (inactive) | 111% (inactive) | 113% (inactive) | 23.3% (inactive) | 89.5% | 113% | 1.49% (inactive) | -1.5% (inactive)
18 | COCCNc1nc(SCC(=O)N2CCN(c3ccccc3)CC2)nc2ccccc12 | 72% | 81.5% (inactive) | 72% (inactive) | 84.4% (inactive) | 84.3% (inactive) | 10.4% (inactive) | 73.9% | 84.3% | -7.6% (inactive) | -1.48% (inactive)
19 | O=C(CSc1ncnc2c1cnn2Cc1ccccc1)Nc1ccc2c(c1)OCCO2 | 109% | 98.5% (inactive) | 109% (inactive) | 74.9% (inactive) | 56.1% (inactive) | -5.15% (inactive) | 61.3% | 56.1% | -4.68% (inactive) | -6.23% (inactive)
20 | Cc1ccc(-c2nn(C)c(=O)c3ccccc23)cc1S(=O)(=O)NCCN1CCOCC1 | 87% | 121% (inactive) | 87% (inactive) | 98.6% (inactive) | 93.3% (inactive) | 5.54% (inactive) | 87.8% | 93.3% | 6.8% (inactive) | -6.35% (inactive)
21 | COCc1nnc(NC(=O)CCCOc2ccccc2)s1 | 107% | 92% (inactive) | 107% (inactive) | 85.6% (inactive) | 98.5% (inactive) | 10.4% (inactive) | 88.1% | 98.5% | -6.53% (inactive) | -3.97% (inactive)
22 | O=C(CNc1ccc(Oc2ccccc2)cc1)N1CCOCC1 | 92.5% | 95.5% (inactive) | 92.5% (inactive) | 92.1% (inactive) | 105% (inactive) | 4.96% (inactive) | 100% | 105% | -7.81% (inactive) | 6.98% (inactive)
23 | COc1ccc(N2CC(C(=O)Nc3ccc(F)cc3F)CC2=O)cc1 (stereo not given) | 102% | 93.5% (inactive) | 102% (inactive) | 108% (inactive) | 96.6% (inactive) | 5.19% (inactive) | 91.4% | 96.6% | -3.47% (inactive) | 1.13% (inactive)
24 | Cc1ccc(SCc2[nH]nc3c2C(c2ccc(C)o2)C(C#N)=C(N)O3)cc1 (stereo not given) | 91% | 88% (inactive) | 91% (inactive) | 74.3% (inactive) | 76.8% (inactive) | -5.55% (inactive) | 82.4% | 76.8% | -7.03% (inactive) | 2.06% (inactive)
25 | CNC(=O)c1nnn(Cc2ccccc2)c1NC(C)=O | 97.5% | 105% (inactive) | 97.5% (inactive) | 104% (inactive) | 88.9% (inactive) | -7.25% (inactive) | 96.1% | 88.9% | 1.35% (inactive) | 12.5% (inactive)
26 | COC(=O)CCC(=O)Nc1cccc(Br)c1 | 128% | 85% (inactive) | 128% (inactive) | 110% (inactive) | 101% (inactive) | 0.985% (inactive) | 100% | 101% | -9.32% (inactive) | -3.65% (inactive)
27 | COc1cc(Cl)c(C)cc1NC(=O)COC(=O)c1cnc(C)cn1 | 108% | 110% (inactive) | 108% (inactive) | 95.1% (inactive) | 97% (inactive) | -2.33% (inactive) | 99.3% | 97% | -4.25% (inactive) | -0.95% (inactive)
28 | O=C(Cn1ccc2ccccc2c1=O)NCCC(=O)N1CCN(C(=O)c2ccco2)CC1 | 89.5% | 109% (inactive) | 89.5% (inactive) | 102% (inactive) | 98.1% (inactive) | 6.74% (inactive) | 91.4% | 98.1% | -1.6% (inactive) | -2.3% (inactive)
29 | CC(O)c1nc2ccccc2n1C1CCCCC1 (stereo not given) | 104% | 91.5% (inactive) | 104% (inactive) | 124% (inactive) | 97.2% (inactive) | 11.3% (inactive) | 85.9% | 97.2% | -1.18% (inactive) | 3.55% (inactive)
30 | Cc1ccc(-c2noc(CCC(=O)NCCc3ccccc3Cl)n2)cc1 | 77.5% | 90% (inactive) | 77.5% (inactive) | 103% (inactive) | 99.6% (inactive) | 12% (inactive) | 87.7% | 99.6% | -3.29% (inactive) | -5.17% (inactive)
31 | COc1ccc2c(c1)cc(C(=O)O)n2C | 92.5% | 73% (inactive) | 92.5% (inactive) | 102% (inactive) | 98.7% (inactive) | 8.84% (inactive) | 89.9% | 98.7% | -5.39% (inactive) | -5.67% (inactive)
32 | CC1CCCCC1NC(=O)c1nn(C)c(=O)c2ccccc12 (stereo not given) | 88% | 104% (inactive) | 88% (inactive) | 90.4% (inactive) | 89.2% (inactive) | 13.3% (inactive) | 75.8% | 89.2% | -1.69% (inactive) | -10% (inactive)

Reference: PubChem BioAssay
